Calls of active or inactive are those of the source. The rule behind the calls is not given here.
Columns and labels:
[1] = target: Telomerase reverse transcriptase (Homo sapiens, UniProt O14746); assay: Inhibition of telomerase activity in human MGC803 cells after 24 hrs by TRAP-PCR-ELISA assay
[2] = Downregulation of cyclin D1 expression in human MGC803 cells after 48 hrs by Western blot analysis; type: functional, cell-based; conditions: MGC-803
Summary of the method: (§1)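 MGC-803 cells exposed 48 h; lysed in RIPA buffer, protein measured by BCA, […] total protein run on SDS–PAGE and blotted to PVDF. Primary antibodies 1 h in TBS/Tween-20 (0.075%) with 3% Marvel: anti-TERT, anti-β-actin, anti-Cyclin D1, anti-phospho-AKT, anti-AKT, each 1:500. HRP secondaries, ECL detection. DMSO vehicle control; LY used as comparator.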

[3] = Downregulation of TERT expression in human MGC803 cells after 48 hrs by Western blot analysis; type: functional, cell-based; conditions: MGC-803
Summary of the method: as §1

[4] = test system: MGC-803; assay: Inhibition of PI3K-mediated Akt phosphorylation in human MGC803 cells after 48 hrs by Western blot analysis; type: cell-based
Summary of the method: as §1

Sequence of Telomerase reverse transcriptase (O14746 whole entry): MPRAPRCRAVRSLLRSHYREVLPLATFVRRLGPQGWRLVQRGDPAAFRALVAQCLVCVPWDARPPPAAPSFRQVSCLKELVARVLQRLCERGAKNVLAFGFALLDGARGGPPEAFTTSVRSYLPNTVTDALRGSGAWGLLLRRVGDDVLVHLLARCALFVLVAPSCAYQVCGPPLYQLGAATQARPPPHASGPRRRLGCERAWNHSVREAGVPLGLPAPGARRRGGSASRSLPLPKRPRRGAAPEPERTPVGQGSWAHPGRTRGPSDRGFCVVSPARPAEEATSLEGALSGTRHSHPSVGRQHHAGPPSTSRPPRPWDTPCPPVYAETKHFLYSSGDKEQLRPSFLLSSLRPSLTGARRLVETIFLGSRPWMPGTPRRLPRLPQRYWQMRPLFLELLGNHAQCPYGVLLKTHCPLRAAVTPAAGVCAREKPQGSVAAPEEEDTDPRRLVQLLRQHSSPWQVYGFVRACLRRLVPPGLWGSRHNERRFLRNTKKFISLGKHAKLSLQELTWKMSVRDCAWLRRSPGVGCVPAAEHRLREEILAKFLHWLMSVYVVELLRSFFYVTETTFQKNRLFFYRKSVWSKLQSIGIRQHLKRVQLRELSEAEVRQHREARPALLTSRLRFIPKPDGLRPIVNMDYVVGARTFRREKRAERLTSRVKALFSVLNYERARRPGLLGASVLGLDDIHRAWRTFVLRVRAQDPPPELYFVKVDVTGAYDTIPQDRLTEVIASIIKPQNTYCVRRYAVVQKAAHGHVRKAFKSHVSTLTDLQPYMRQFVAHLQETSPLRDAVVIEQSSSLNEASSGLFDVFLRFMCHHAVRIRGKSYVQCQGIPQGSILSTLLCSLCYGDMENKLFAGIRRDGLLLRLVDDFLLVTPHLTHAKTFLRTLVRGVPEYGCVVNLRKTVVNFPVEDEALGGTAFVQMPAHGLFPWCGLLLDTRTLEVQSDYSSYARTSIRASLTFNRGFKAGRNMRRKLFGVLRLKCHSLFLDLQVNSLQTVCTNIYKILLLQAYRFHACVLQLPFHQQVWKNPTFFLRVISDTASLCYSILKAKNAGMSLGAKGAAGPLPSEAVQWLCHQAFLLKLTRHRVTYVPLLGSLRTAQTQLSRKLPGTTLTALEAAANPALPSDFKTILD

Structure (SMILES): CC1=NN2C(=O)COc3cc([N+](=O)[O-])ccc3C2C1 (centres undefined)
- IC50 [1]: 6.6 µM

Structure (SMILES): CC1=NN2C(=O)COc3ccc(Cl)cc3C2C1 (centres undefined)
- Activity [2]: Active
- Activity [3]: Active
- IC50 [1]: 1.71 µM
- inhibition [4]: Active

Structure (SMILES): CC1=NN2C(=O)COc3c(Br)cc(Br)cc3C2C1 (centres undefined)
- Activity [2]: Active
- Activity [3]: Active
- IC50 [1]: 0.78 µM
- inhibition [4]: Active

Structure (SMILES): CC[n+]1c(-c2ccccc2)c2cc(N)ccc2c2ccc(N)cc21 [HOMIDIUM BROMIDE]
- IC50 [1]: 2.39 µM

Structure (SMILES): CC1=NN2C(=O)COc3ccccc3C2C1 (centres undefined)
- IC50 [1]: 14.8 µM

Structure (SMILES): CC1=NN2C(=O)COc3cc(C)ccc3C2C1 (centres undefined)
- Activity [3]: Active
- IC50 [1]: 21.9 µM

Structure (SMILES): CC1=NN2C(=O)COc3c(F)cccc3C2C1 (centres undefined)
- Activity [3]: Active
- IC50 [1]: 2.11 µM

Structure (SMILES): COc1cccc2c1OCC(=O)N1N=C(C)CC21 (centres undefined)
- Activity [3]: Active
- IC50 [1]: 10.8 µM

Structure (SMILES): CC1=NN2C(=O)COc3ccc(C(F)(F)F)cc3C2C1 (centres undefined)
- Activity [3]: Active
- IC50 [1]: 3.14 µM

From ChEMBL document CHEMBL2321715, “Design and synthesis of novel 2-methyl-4,5-substitutedbenzo[f]-3,3a,4,5-tetrahydro-pyrazolo[1,5-d][1,4]oxazepin-8(7H)-one derivatives as telomerase inhibitors” (Bioorg Med Chem Lett, 2013)
